Assay results: article PMC12064631 (Clinical Pharmacokinetics, 2025)
Where “and” joins values, the source holds several entries; their conditions need not be identical. Identical values can stand only once. Like-named read-outs stand apart in the source and are kept apart here. One block for each compound: values may come before it.

Experiments:
DPP‐4 = details: cited from earlier work
[1] = system: DPP-4 activity in the plasma; details: plasma of humans, rodents, dogs, and monkeys, range over species; cited from earlier work
active GLP-1 = assay: Plasma active GLP-1 level after single and multiple doses of DBPR108; type: in vivo, human (Chinese patients with type 2 diabetes); details: for Emax,GLP-1 (active GLP-1): mean (SD)
Summary of the method: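 Patients with type 2 diabetes, 10 per group, received oral tablets of 50, 100 or 200 mg fasting, once daily on days 1 and 3–9. Plasma was spun at 1300 ± 50 g, 2–8 °C, 10 min and stored ≤ –60 °C. Active GLP-1 was measured by MSD V-PLEX kit (LLOQ 0.182 pM). Emax and time to Emax were taken per group, and correlation with exposure was checked.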

Safety assessment = type: in vivo, human (Chinese patients with type 2 diabetes)
Summary of the method: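 Treatment-emergent adverse events were recorded as a secondary outcome in all patients dosed at least once. Dosing was oral tablets of 50, 100 or 200 mg, fasting, once daily on days 1 and 3–9. Patients were grouped by the dose actually received.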

[2] = system: fibroblast activation protein; details: cited from earlier work
DPP‐2 = details: cited from earlier work
DPP-4 [3] = target: T1, DPP-4 (Homo sapiens, UniProt P27487); assay: Inhibition of plasma DPP-4 activity after single and multiple doses of DBPR108; type: in vivo, human (Chinese patients with type 2 diabetes)
Summary of the method: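 Chinese adults with type 2 diabetes (HbA1c 7.0–9.5%, BMI 19–35 kg/m2), 10 per group. Oral tablets of 50, 100 or 200 mg were given fasting, once daily on days 1 and 3–9. Plasma was spun at 1300 ± 50 g, 2–8 °C, 10 min and stored ≤ –60 °C. DPP-4 activity was read on a microplate reader (LLOQ 21.23 μU/mL), with % inhibition taken from baseline.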

[4] = type: in vivo, human (Chinese patients with type 2 diabetes); details: for AUC(0-inf) / AUC(0-t) / AUC / Tmax / Vd/F / half-life / k el / Cmax: human, plasma; for AUC(0-inf) / AUC(0-t) / AUC / Tmax / Vd/F / half-life / k el: oral; for AUC(0-inf): AUCinf; for AUC(0-inf) / AUC(0-t) / AUC / Vd/F / half-life / k el / %AUC_ex,ss / CLss/F / Cmin,ss / %AUC_ex / CL/F: mean (SD); for AUC(0-t): AUClast; for AUC: AUCtau; for Tmax: median (range); for Vd/F: Vz/F; for k el: λz; for Cmax: po
Summary of the method: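 Fasting oral tablets of 50, 100 or 200 mg were given once daily on days 1 and 3–9 (eight doses). Plasma was spun at 1700 ± 50 g, 4 °C, 10 min, acidified with 50% acetic acid (1:100) and stored ≤ –60 °C. Analysis was by validated LC-MS/MS (1.00–2000 ng/mL; LLOQ 1.00 ng/mL). Individual parameters and accumulation ratio came from noncompartmental analysis using actual sampling times.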

[5] = single dose of 100 mg, healthy subjects, cited from earlier work
DPP‐8 = details: cited from earlier work
DPP-4 [6] = target: T1, DPP-4; assay: PK-PD relationship between DPP-4 inhibition and DBPR108 exposure; type: in vivo, human (Chinese patients with type 2 diabetes)
Summary of the method: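 Each patient's plasma drug level (LC-MS/MS) was paired with plasma DPP-4 % inhibition, after one dose and after repeated once-daily oral dosing at 50–200 mg. Linear correlation with exposure was assessed, and inhibition versus concentration was fitted with an Emax model giving Emax and EC50. Only patients with evaluable PK and PD data were included.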

diet-induced obese mice = details: DBPR108 in combination with metformin; cited from earlier work
DPP‐9 = details: cited from earlier work
[7] = large clinical trials, rare; cited from earlier work
DPP-4 [8] = details: 168 h post single dose of 25 mg, healthy Japanese subjects; cited from earlier work
[9] = multiple doses 50 mg once daily
[10] = multiple doses 100 mg once daily
[11] = multiple doses 200 mg once daily
[12] = multiple doses, range over 50-200 mg groups
[13] = single dose and multiple doses, 50 mg to 200 mg, linear regression
[14] = 50 mg, multiple doses 50 mg once daily
[15] = 100 mg, multiple doses 100 mg once daily
[16] = 200 mg, multiple doses 200 mg once daily

T1 sequence (P27487 39-766): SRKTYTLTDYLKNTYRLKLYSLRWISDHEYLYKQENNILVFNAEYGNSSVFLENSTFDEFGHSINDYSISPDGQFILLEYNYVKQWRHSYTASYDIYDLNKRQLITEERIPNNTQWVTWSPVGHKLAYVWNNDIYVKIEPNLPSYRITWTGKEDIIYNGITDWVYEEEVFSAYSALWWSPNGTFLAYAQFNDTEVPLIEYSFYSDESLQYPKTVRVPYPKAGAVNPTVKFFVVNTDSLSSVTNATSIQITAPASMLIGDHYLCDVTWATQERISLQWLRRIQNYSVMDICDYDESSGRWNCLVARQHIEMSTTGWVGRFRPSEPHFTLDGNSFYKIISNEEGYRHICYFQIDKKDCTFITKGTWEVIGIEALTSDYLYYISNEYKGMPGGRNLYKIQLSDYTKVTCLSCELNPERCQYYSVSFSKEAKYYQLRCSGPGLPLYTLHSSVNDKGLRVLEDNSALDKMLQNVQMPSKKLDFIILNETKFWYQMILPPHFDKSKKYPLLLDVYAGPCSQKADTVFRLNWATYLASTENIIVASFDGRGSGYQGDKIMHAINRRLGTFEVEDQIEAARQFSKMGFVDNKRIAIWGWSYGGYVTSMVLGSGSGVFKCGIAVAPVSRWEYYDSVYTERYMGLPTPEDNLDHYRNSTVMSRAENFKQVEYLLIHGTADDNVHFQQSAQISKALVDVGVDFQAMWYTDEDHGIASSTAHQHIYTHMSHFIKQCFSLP

maximum inhibitory efficacy of DPP-4 (DPP-4 [3]; [12]): 62.1 to 89.4%
time to Emax,DPP-4 (DPP-4 [3]; [12]): 3 to 4 h
median time to Emax of DPP-4 (DPP-4 [3]; single dose 50 mg): 2 h
median time to Emax of DPP-4 (DPP-4 [3]; single dose 100 mg): 4 h
median time to Emax of DPP-4 (DPP-4 [3]; single dose 200 mg): 6 h
Dose proportionality of exposure (power model) ([4]; 50 mg to 200 mg, single dose and multiple doses): increased dose proportionally
Steady state achieved on ([4]; dosing on days 1 and 3-9): 7 days
AUC(0-inf) ([4]; 50 mg, single dose 50 mg): 792 ng·h/mL
AUC(0-t) ([4]; 50 mg, single dose 50 mg): 780 ng·h/mL
AUC ([4]; 50 mg, single dose 50 mg): 770 ng·h/mL
Tmax ([4]; 50 mg, single dose 50 mg): 1.5 h
Vd/F [4, 14]: 806 L
Vd/F ([4]; 50 mg, single dose 50 mg): 479 L
half-life ([4]; 50 mg, t½, single dose 50 mg): 5 h
half-life ([4]; 50 mg, t½,ss, multiple doses 50 mg once daily): 8 h
k el [4, 14]: 3.56e-05 s⁻¹
k el ([4]; 50 mg, single dose 50 mg): 5e-05 s⁻¹
AUC(0-inf) ([4]; 100 mg, single dose 100 mg): 1530 ng·h/mL
AUC(0-t) ([4]; 100 mg, single dose 100 mg): 1500 ng·h/mL
AUC ([4]; 100 mg, single dose 100 mg): 1450 ng·h/mL
Tmax ([4]; 100 mg, single dose 100 mg): 4.5 h
Vd/F [4, 15]: 896 L
Vd/F ([4]; 100 mg, single dose 100 mg): 1010 L
half-life ([4]; 100 mg, t½, single dose 100 mg): 9.6 h
half-life ([4]; 100 mg, t½,ss, multiple doses 100 mg once daily): 7.4 h
k el [4, 15]: 4.03e-05 s⁻¹
k el ([4]; 100 mg, single dose 100 mg): 3.61e-05 s⁻¹
AUC(0-inf) ([4]; 200 mg, single dose 200 mg): 3400 ng·h/mL
AUC(0-t) ([4]; 200 mg, single dose 200 mg): 3280 ng·h/mL
AUC ([4]; 200 mg, single dose 200 mg): 3120 ng·h/mL
Tmax ([4]; 200 mg, single dose 200 mg): 4.5 h
Vd/F [4, 16]: 894 L
Vd/F ([4]; 200 mg, single dose 200 mg): 1070 L
half-life ([4]; 200 mg, t½, single dose 200 mg): 12.3 h
half-life ([4]; 200 mg, t½,ss, multiple doses 200 mg once daily): 10.2 h
k el [4, 16]: 2.69e-05 s⁻¹
k el ([4]; 200 mg, single dose 200 mg): 2.78e-05 s⁻¹
Cmax ([4]; 50 mg): 151 ng/mL
Cmax ([4]; 100 mg): 239 ng/mL
Cmax ([4]; 200 mg): 474 ng/mL
%AUC_ex,ss [4, 9]: 4.48 (4.09) %
CLss/F [4, 9]: 76.0 (23.3) L/h
Cmin,ss [4, 9]: 3.2 (1.6) ng/mL
%AUC_ex,ss [4, 10]: 2.33 (3.04) %
CLss/F [4, 10]: 76.4 (22.3) L/h
Cmin,ss [4, 10]: 5.6 (2.9) ng/mL
%AUC_ex,ss [4, 11]: 3.17 (3.44) %
CLss/F [4, 11]: 64.6 (16.7) L/h
Cmin,ss [4, 11]: 18.3 (16.8) ng/mL
Accumulation ratio (Rac) ([4]; multiple doses, range over the 50-, 100-, 200-mg groups): 0.85 to 1.3 and 0.85–1.3
Steady state reached after ([4]; once-daily dosing, 50-200 mg): four
%AUC_ex ([4]; single dose 50 mg): 1.5 (0.9) %
CL/F ([4]; single dose 50 mg): 66.6 (16.5) L/h
%AUC_ex ([4]; single dose 100 mg): 2.3 (1.4) %
CL/F ([4]; single dose 100 mg): 72.9 (26.2) L/h
%AUC_ex ([4]; single dose 200 mg): 3.2 (3.2) %
CL/F ([4]; single dose 200 mg): 63.3 (17.0) L/h
EC50 (DPP-4 [6]; EC50 (Emax model), after a single administration, DPP-4 inhibition versus plasma concentration): 323 nM
Emax,DPP-4 (Emax model) (DPP-4 [6]; after multiple doses, DPP-4 inhibition versus plasma concentration): 106.19%
Emax (DPP-4 [6]; read-out: Emax,DPP-4 (Emax model), after a single administration, DPP-4 inhibition versus plasma concentration): 120%
Emax (DPP-4 [6]; read-out: Emax,DPP-4 (Emax model), after multiple doses, DPP-4 inhibition versus plasma concentration): 106%
Correlation between DPP-4 inhibition and DBPR108 exposure (DPP-4 [6]; [13]): linear correlation was observed
Structure (SMILES): CC(C)(CC(=O)N1CCCC1)NCC(=O)N1C[C@@H](F)C[C@H]1C#N [DBPR108, (2S,4S)-1-[2-(1,1-dimethyl-3-oxo-3-pyrrolidin-1-yl-propylamino)acetyl]-4-fluoro-pyrrolidine-2-carbonitrile]
IC50 (DPP‐4): 15 nM
IC50 [1]: 4.1 to 20.4 nM
Active GLP-1 levels after administration (active GLP-1; after DBPR108 administration, 50-200 mg): increased
Emax,GLP-1 (active GLP-1) (active GLP-1; [9]): 5.7 (2.2) pM
Emax,GLP-1 (active GLP-1) (active GLP-1; [10]): 6.6 (2.3) pM
Emax,GLP-1 (active GLP-1) (active GLP-1; [11]): 5.8 (3.2) pM
median time to Emax,GLP-1 (active GLP-1; [12]): 6 to 7 h
median time to Emax,GLP-1 (active GLP-1; single dose 50 mg): 8 h
Emax,GLP-1 (active GLP-1) (active GLP-1; single dose 50 mg): 4.5 (1.6) pM
median time to Emax,GLP-1 (active GLP-1; single dose 100 mg): 12 h
Emax,GLP-1 (active GLP-1) (active GLP-1; single dose 100 mg): 4.8 (1.4) pM
median time to Emax,GLP-1 (active GLP-1; single dose 200 mg): 12 h
Emax,GLP-1 (active GLP-1) (active GLP-1; single dose 200 mg): 5.5 (2.1) pM
Correlation between changes in plasma active GLP-1 and DBPR108 exposure (active GLP-1; [13]): no linear correlation was noted
Tolerability (Safety assessment; 50-200 mg once daily, eight doses): well tolerated
Cardiovascular adverse events (Safety assessment; all 30 patients): no cardiovascular adverse events were observed
Severe TEAEs, serious TEAEs, TEAEs leading to treatment interruption or discontinuation (Safety assessment; all 30 patients): No severe TEAEs, serious TEAEs, or TEAEs leading to treatment interruption or discontinuation occurred
TEAE white blood cell count increase, n [%] (Safety assessment; all 30 patients): 1 [3.3%]
Patients with treatment-emergent adverse events (TEAEs) (Safety assessment; all 30 patients, 50-200 mg): 20%
IC50 [2]: > 50 nM
IC50 (DPP‐2): > 50 nM
Cmax ([5]; mean (SD)): 218.8 (101.8) ng/mL
t½ ([5]; mean (SD)): 8.2 (8.6) h
Tmax ([5]; median (range)): 4.48 (range 1–6) h
IC50 (DPP‐8): > 50 nM
Glucose tolerability (diet-induced obese mice): improved glucose tolerability
IC50 (DPP‐9): > 50 nM

Structure (SMILES): Cn1c(=O)cc(N2CCC[C@@H](N)C2)n(Cc2ccccc2C#N)c1=O [alogliptin]
Risk of pancreatitis [7]: increased risks of pancreatitis were observed

Structure (SMILES): CS(=O)(=O)n1cc2c(n1)CN([C@H]1CO[C@H](c3cc(F)ccc3F)[C@@H](N)C1)C2 [omarigliptin]
Emax,DPP-4 (DPP-4 [8]): 86.0%

Structure (SMILES): N[C@@H](CC(=O)N1CCn2c(nnc2C(F)(F)F)C1)Cc1cc(F)c(F)cc1F [sitagliptin]
Risk of pancreatitis [7]: increased risks of pancreatitis were observed
